From ChEMBL document CHEMBL1914449, “Lead optimization at C-2 and N-3 positions of thiazolidin-4-ones as HIV-1 non-nucleoside reverse transcriptase inhibitors” (Bioorg Med Chem, 2011)
≈ marks a conversion by molar mass, not a printed value.

system: Human immunodeficiency virus 1; assay: Antiviral activity against R5 tropic Human immunodeficiency virus 1 subtype B-ADA5 infected in human TZM-bl cells assessed as inhibition of virus-induced cytopathic effect after 2 days by luciferase assay; format: functional, organism-based; conditions: Human immunodeficiency virus 1, subtype B-ADA5, TZM-bl, 48 h
How it was run: (§1)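 TZM-bl cells were seeded at 1 × 10^4 per well and incubated overnight at 37 °C in 5% CO2. Medium was then replaced with HIV-1 stock for 2 h at 37 °C, and compound concentrations giving >50% viability were added. After two days, luciferase activity was read as RLU. EC50 is the mean of two independent assays, each in duplicate. Nevirapine served as positive control.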

Row | Compound | EC50 [µg/mL]
1 | Cc1cc(N2C(=O)CSC2c2c(F)cccc2Cl)no1 (stereo not drawn) | 1.06 (≈ 3.39 µM)
2 | CC(C)(C)c1cc(N2C(=O)CSC2c2c(F)cccc2Cl)no1 (stereo not drawn) | 3.07 (≈ 8.65 µM)
3 | Cc1cccc(N2C(=O)CSC2c2c(Br)cncc2Br)n1 (stereo not drawn) | 4.11 (≈ 9.58 µM)
4 | Cc1cc(C)nc(N2C(=O)CSC2c2c(Cl)cncc2Cl)c1 (stereo not drawn) | 0.31 (≈ 0.875 µM)
5 | CC(C)(C)c1cc(N2C(=O)CSC2c2c(F)cccc2F)no1 (stereo not drawn) | 2.58 (≈ 7.62 µM)
6 | Cc1cc(N2C(=O)CSC2c2c(F)cccc2Cl)nc(C)c1Br (stereo not drawn) | 0.12 (≈ 0.289 µM)
7 | Cc1nc(N2C(=O)CSC2c2c(Br)cncc2Br)ccc1Br (stereo not drawn) | 2.52 (≈ 4.96 µM)
8 | Cc1cc(N2C(=O)CSC2c2c(Cl)cncc2Cl)nc(C)c1Br (stereo not drawn) | 4.8 (≈ 11.1 µM)
9 | CSc1nc(Cl)cc(N2C(=O)CSC2c2c(F)cccc2Cl)n1 (stereo not drawn) | 1.26 (≈ 3.23 µM)

system: not listed separately; assay: Cytotoxicity in human TZM-bl cells assessed as cell viability after 48 hrs by MTT assay; format: cell-based; conditions: not given
How it was run: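 TZM-bl (JC53BL-13) cells were seeded at 1 × 10^4 per well and incubated overnight at 37 °C in 5% CO2. Medium was replaced with a twofold dilution series of compound for 48 h, and viability was read by MTT absorbance. CC50 (50% cytotoxic concentration) is the mean of three independent assays, each in quadruplicate.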

Row | Compound | CC50 at 48 h [µg/mL]
10 | Cc1cc(N2C(=O)CSC2c2c(F)cccc2Cl)no1 (stereo not drawn) | 38.5 (≈ 123 µM)
11 | CC(C)(C)c1cc(N2C(=O)CSC2c2c(F)cccc2Cl)no1 (stereo not drawn) | 40.7 (≈ 115 µM)
12 | Cc1cccc(N2C(=O)CSC2c2c(Br)cncc2Br)n1 (stereo not drawn) | 26.7 (≈ 62.2 µM)
13 | Cc1cc(C)nc(N2C(=O)CSC2c2c(Cl)cncc2Cl)c1 (stereo not drawn) | 37.3 (≈ 105 µM)
14 | CC(C)(C)c1cc(N2C(=O)CSC2c2c(F)cccc2F)no1 (stereo not drawn) | 45.9 (≈ 136 µM)
15 | Cc1cc(N2C(=O)CSC2c2c(F)cccc2Cl)nc(C)c1Br (stereo not drawn) | 40.2 (≈ 96.7 µM)
16 | Cc1nc(N2C(=O)CSC2c2c(Br)cncc2Br)ccc1Br (stereo not drawn) | 26.9 (≈ 52.9 µM)
17 | Cc1cc(N2C(=O)CSC2c2c(Cl)cncc2Cl)nc(C)c1Br (stereo not drawn) | 15.6 (≈ 36 µM)
18 | CSc1nc(Cl)cc(N2C(=O)CSC2c2c(F)cccc2Cl)n1 (stereo not drawn) | 27 (≈ 69.2 µM)

system: not listed separately; assay: Selectivity index, ratio of CC50 for human TZM-bl cells to EC50 for X4 tropic Human immunodeficiency virus 1 subtype B-3B; format: cell-based; conditions: read-out: Ratio CC50/EC50
How it was run: (§2)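 Selectivity index is CC50/EC50. […] EC50 came from the 2-day luciferase (RLU) readout in HIV-1-infected TZM-bl cells (mean of two assays).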

Row | Compound | selectivity ratio
19 | Cc1cc(N2C(=O)CSC2c2c(F)cccc2Cl)no1 (stereo not drawn) | 57.4
20 | CC(C)(C)c1cc(N2C(=O)CSC2c2c(F)cccc2Cl)no1 (stereo not drawn) | 20.8
21 | Cc1cccc(N2C(=O)CSC2c2c(Br)cncc2Br)n1 (stereo not drawn) | 12
22 | Cc1cc(C)nc(N2C(=O)CSC2c2c(Cl)cncc2Cl)c1 (stereo not drawn) | 46.6
23 | CC(C)(C)c1cc(N2C(=O)CSC2c2c(F)cccc2F)no1 (stereo not drawn) | 15.5
24 | Cc1cc(N2C(=O)CSC2c2c(F)cccc2Cl)nc(C)c1Br (stereo not drawn) | 447
25 | Cc1nc(N2C(=O)CSC2c2c(Br)cncc2Br)ccc1Br (stereo not drawn) | 4.4
26 | Cc1cc(N2C(=O)CSC2c2c(Cl)cncc2Cl)nc(C)c1Br (stereo not drawn) | 10.4
27 | CSc1nc(Cl)cc(N2C(=O)CSC2c2c(F)cccc2Cl)n1 (stereo not drawn) | 29

system: not listed separately; assay: Selectivity index, ratio of CC50 for human TZM-bl cells to EC50 for R5 tropic Human immunodeficiency virus 1 subtype B-ADA5; format: toxicity, cell-based; conditions: read-out: Ratio CC50/EC50; how it was run: as §2

Row | Compound | selectivity ratio
28 | Cc1cc(N2C(=O)CSC2c2c(F)cccc2Cl)no1 (stereo not drawn) | 36.3
29 | CC(C)(C)c1cc(N2C(=O)CSC2c2c(F)cccc2Cl)no1 (stereo not drawn) | 13.2
30 | Cc1cccc(N2C(=O)CSC2c2c(Br)cncc2Br)n1 (stereo not drawn) | 6.5
31 | Cc1cc(C)nc(N2C(=O)CSC2c2c(Cl)cncc2Cl)c1 (stereo not drawn) | 120
32 | CC(C)(C)c1cc(N2C(=O)CSC2c2c(F)cccc2F)no1 (stereo not drawn) | 18
33 | Cc1cc(N2C(=O)CSC2c2c(F)cccc2Cl)nc(C)c1Br (stereo not drawn) | 335
34 | Cc1nc(N2C(=O)CSC2c2c(Br)cncc2Br)ccc1Br (stereo not drawn) | 10.7
35 | Cc1cc(N2C(=O)CSC2c2c(Cl)cncc2Cl)nc(C)c1Br (stereo not drawn) | 3.2
36 | CSc1nc(Cl)cc(N2C(=O)CSC2c2c(F)cccc2Cl)n1 (stereo not drawn) | 21.4

system: Human immunodeficiency virus 1; assay: Antiviral activity against X4 tropic Human immunodeficiency virus 1 subtype D-UG070 infected in human TZM-bl cells assessed as inhibition of virus-induced cytopathic effect after 2 days by luciferase assay; format: functional, organism-based; conditions: Human immunodeficiency virus 1, subtype D-UG070, TZM-bl, 48 h; how it was run: as §1

Row | Compound | EC50 [µg/mL]
37 | Cc1cc(N2C(=O)CSC2c2c(F)cccc2Cl)no1 (stereo not drawn) | 0.75 (≈ 2.4 µM)
38 | CC(C)(C)c1cc(N2C(=O)CSC2c2c(F)cccc2Cl)no1 (stereo not drawn) | 1.6 (≈ 4.51 µM)
39 | Cc1cccc(N2C(=O)CSC2c2c(Br)cncc2Br)n1 (stereo not drawn) | 5.55 (≈ 12.9 µM)
40 | Cc1cc(C)nc(N2C(=O)CSC2c2c(Cl)cncc2Cl)c1 (stereo not drawn) | 1.55 (≈ 4.38 µM)
41 | Cc1cc(N2C(=O)CSC2c2c(F)cccc2Cl)nc(C)c1Br (stereo not drawn) | 0.1 (≈ 0.241 µM)
42 | CSc1nc(Cl)cc(N2C(=O)CSC2c2c(F)cccc2Cl)n1 (stereo not drawn) | 1.8 (≈ 4.61 µM)

system: Human immunodeficiency virus 1; assay: Antiviral activity against R5 tropic Human immunodeficiency virus 1 subtype C-VB59 infected in human TZM-bl cells assessed as inhibition of virus-induced cytopathic effect after 2 days by luciferase assay; format: functional, organism-based; conditions: Human immunodeficiency virus 1, subtype C-VB59, TZM-bl, 48 h; how it was run: as §1

Row | Compound | EC50 [µg/mL]
43 | Cc1cc(N2C(=O)CSC2c2c(F)cccc2Cl)no1 (stereo not drawn) | 0.68 (≈ 2.17 µM)
44 | CC(C)(C)c1cc(N2C(=O)CSC2c2c(F)cccc2Cl)no1 (stereo not drawn) | 2.5 (≈ 7.05 µM)
45 | Cc1cccc(N2C(=O)CSC2c2c(Br)cncc2Br)n1 (stereo not drawn) | 2.24 (≈ 5.22 µM)
46 | Cc1cc(C)nc(N2C(=O)CSC2c2c(Cl)cncc2Cl)c1 (stereo not drawn) | 1.1 (≈ 3.11 µM)
47 | Cc1cc(N2C(=O)CSC2c2c(F)cccc2Cl)nc(C)c1Br (stereo not drawn) | 0.07 (≈ 0.168 µM)
48 | CSc1nc(Cl)cc(N2C(=O)CSC2c2c(F)cccc2Cl)n1 (stereo not drawn) | 0.65 (≈ 1.67 µM)

system: not listed separately; assay: Selectivity index, ratio of CC50 for human TZM-bl cells to EC50 for X4 tropic Human immunodeficiency virus 1 subtype D-UG070; format: toxicity, cell-based; conditions: read-out: Ratio CC50/EC50; how it was run: as §2

Row | Compound | selectivity ratio
49 | Cc1cc(N2C(=O)CSC2c2c(F)cccc2Cl)no1 (stereo not drawn) | 51.3
50 | CC(C)(C)c1cc(N2C(=O)CSC2c2c(F)cccc2Cl)no1 (stereo not drawn) | 24.4
51 | Cc1cccc(N2C(=O)CSC2c2c(Br)cncc2Br)n1 (stereo not drawn) | 4.8
52 | Cc1cc(C)nc(N2C(=O)CSC2c2c(Cl)cncc2Cl)c1 (stereo not drawn) | 24.1
53 | Cc1cc(N2C(=O)CSC2c2c(F)cccc2Cl)nc(C)c1Br (stereo not drawn) | 402
54 | CSc1nc(Cl)cc(N2C(=O)CSC2c2c(F)cccc2Cl)n1 (stereo not drawn) | 15

system: not listed separately; assay: Selectivity index, ratio of CC50 for human TZM-bl cells to EC50 for R5 tropic Human immunodeficiency virus 1 subtype C-VB59; format: toxicity, cell-based; conditions: read-out: Ratio CC50/EC50; how it was run: as §2

Row | Compound | selectivity ratio
55 | Cc1cc(N2C(=O)CSC2c2c(F)cccc2Cl)no1 (stereo not drawn) | 56.6
56 | CC(C)(C)c1cc(N2C(=O)CSC2c2c(F)cccc2Cl)no1 (stereo not drawn) | 16.2
57 | Cc1cccc(N2C(=O)CSC2c2c(Br)cncc2Br)n1 (stereo not drawn) | 11.9
58 | Cc1cc(C)nc(N2C(=O)CSC2c2c(Cl)cncc2Cl)c1 (stereo not drawn) | 33.9
59 | Cc1cc(N2C(=O)CSC2c2c(F)cccc2Cl)nc(C)c1Br (stereo not drawn) | 574
60 | CSc1nc(Cl)cc(N2C(=O)CSC2c2c(F)cccc2Cl)n1 (stereo not drawn) | 41.5

biological target: Human immunodeficiency virus type 1 reverse transcriptase (Human immunodeficiency virus 1) (UniProt Q72547); assay: Inhibition of biotin-dNTP labeled HIV-1 reverse transcriptase using ABST as substrate at 100 ug/ml after 1 hr by ELISA; conditions: not given
How it was run: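 ELISA-format RT assay. Template/primer, biotin- and DIG-labelled dNTPs and RT enzyme in lysis buffer were incubated 1 h at 37 °C. The product was captured on streptavidin, detected with anti-DIG-peroxidase and ABTS substrate, and absorbance read at 405 nm. Activity is reported as percent inhibition of RT.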

Row | Compound | inhibition [%]
61 | Cc1cc(N2C(=O)CSC2c2c(F)cccc2Cl)no1 (stereo not drawn) | 95.5
62 | CC(C)(C)c1cc(N2C(=O)CSC2c2c(F)cccc2Cl)no1 (stereo not drawn) | 51.1
63 | Cc1cccc(N2C(=O)CSC2c2c(Br)cncc2Br)n1 (stereo not drawn) | 77.6
64 | Cc1cc(C)nc(N2C(=O)CSC2c2c(Cl)cncc2Cl)c1 (stereo not drawn) | 85.3
65 | CC(C)(C)c1cc(N2C(=O)CSC2c2c(F)cccc2F)no1 (stereo not drawn) | 71.5
66 | Cc1cc(N2C(=O)CSC2c2c(F)cccc2Cl)nc(C)c1Br (stereo not drawn) | 91.2
67 | Cc1nc(N2C(=O)CSC2c2c(Br)cncc2Br)ccc1Br (stereo not drawn) | 75.9
68 | Cc1cc(N2C(=O)CSC2c2c(Cl)cncc2Cl)nc(C)c1Br (stereo not drawn) | 57.4
69 | CSc1nc(Cl)cc(N2C(=O)CSC2c2c(F)cccc2Cl)n1 (stereo not drawn) | 76.5

system: Human immunodeficiency virus 1; assay: Antiviral activity against X4 tropic Human immunodeficiency virus 1 subtype B-3B infected in human TZM-bl cells assessed as inhibition of virus-induced cytopathic effect after 2 days by luciferase assay; format: functional, organism-based; conditions: 48 h; how it was run: as §1

Row | Compound | EC50 [µg/mL]
70 | Cc1cc(N2C(=O)CSC2c2c(F)cccc2Cl)no1 (stereo not drawn) | 0.67 (≈ 2.14 µM)
71 | CC(C)(C)c1cc(N2C(=O)CSC2c2c(F)cccc2Cl)no1 (stereo not drawn) | 1.95 (≈ 5.5 µM)
72 | Cc1cccc(N2C(=O)CSC2c2c(Br)cncc2Br)n1 (stereo not drawn) | 2.22 (≈ 5.17 µM)
73 | Cc1cc(C)nc(N2C(=O)CSC2c2c(Cl)cncc2Cl)c1 (stereo not drawn) | 0.8 (≈ 2.26 µM)
74 | CC(C)(C)c1cc(N2C(=O)CSC2c2c(F)cccc2F)no1 (stereo not drawn) | 2.97 (≈ 8.78 µM)
75 | Cc1cc(N2C(=O)CSC2c2c(F)cccc2Cl)nc(C)c1Br (stereo not drawn) | 0.09 (≈ 0.216 µM)
76 | Cc1nc(N2C(=O)CSC2c2c(Br)cncc2Br)ccc1Br (stereo not drawn) | 6.09 (≈ 12 µM)
77 | Cc1cc(N2C(=O)CSC2c2c(Cl)cncc2Cl)nc(C)c1Br (stereo not drawn) | 1.5 (≈ 3.46 µM)
78 | CSc1nc(Cl)cc(N2C(=O)CSC2c2c(F)cccc2Cl)n1 (stereo not drawn) | 0.93 (≈ 2.38 µM)
